Test results taken from ChEMBL document CHEMBL1151702, “Using an aryl phenanthroimidazole moiety as a conjugated flexible intercalator to improve the hybridization efficiency of a triplex-forming oligonucleotide” (Bioorg Med Chem, 2008).

Key:
Type in all cases: nucleic-acid assay
Nucleic Acid [1] = test: Binding affinity to synthetic oligonucleotide ON18 at 1.0 uM at pH 6.0 by thermal denaturation study
Summary of the method: (§1)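 Duplex melting: complementary strands at 1.0 µM each in 20 mM sodium cacodylate, 100 mM NaCl, 10 mM MgCl₂, at the pH of the line. Annealed at 80 °C for 5 min, then cooled to 5 °C and held 30 min. UV absorbance read at 260 nm with heating at 1.0 °C/min; Tm is the maximum of the first-derivative curve.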

Nucleic Acid [2] = test: Binding affinity to synthetic double stranded DNA D1 at 1.5 uM at pH 7.2 by thermal denaturation study
Summary of the method: (§2)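 Parallel triplex melting: target duplex assembled from strands at 1.0 µM each, TFO third strand added at 1.5 µM. Buffer 20 mM sodium cacodylate, 100 mM NaCl, 10 mM MgCl₂, at the pH of the line. Samples heated to 80 °C for 5 min, cooled to 5 °C and held 30 min. Absorbance read at 260 nm while heating at 1.0 °C/min; Tm taken as the first-derivative maximum.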

Nucleic Acid [3] = test: Binding affinity to synthetic double stranded DNA D1 at 1.5 uM at pH 6.0 by thermal denaturation study; summary of the method: as §2
Nucleic Acid [4] = test: Binding affinity to synthetic oligonucleotide ON19 at 1.0 uM at pH 6.0 by thermal denaturation study; summary of the method: as §1
Nucleic Acid [5] = test: Binding affinity to synthetic oligonucleotide ON19 at 1.0 uM at pH 7.2 by thermal denaturation study; summary of the method: as §1
Nucleic Acid [6] = test: Binding affinity to synthetic oligonucleotide ON20 at 1.0 uM at pH 7.0 by thermal denaturation study
Summary of the method: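 DNA/RNA antiparallel duplex: each strand at 1.0 µM in 10 mM sodium phosphate, 140 mM NaCl, 1 mM EDTA, pH 7.0. Heated to 80 °C for 5 min, cooled to 5 °C and held 30 min. Absorbance followed at 260 nm during a 1.0 °C/min temperature ramp; Tm is the first-derivative maximum.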

Compound | Tm (Nucleic Acid [1]) [°C] | Tm (Nucleic Acid [2]) [°C] | Tm (Nucleic Acid [3]) [°C] | Tm (Nucleic Acid [4]) [°C] | Tm (Nucleic Acid [5]) [°C] | Tm (Nucleic Acid [6]) [°C]
Cc1cn([C@H]2C[C@H](OP(=O)(O)OC[C@H]3O[C@@H](n4cc(C)c(=O)[nH]c4=O)C[C@@H]3OP(=O)(O)OC[C@H]3O[C@@H](n4cc(C)c(=O)[nH]c4=O)C[C@@H]3OP(=O)(O)OC[C@H]3O[C@@H](n4ccc(N)nc4=O)C[C@@H]3OP(=O)(O)OC[C@H]3O[C@@H](n4cc(C)c(=O)[nH]c4=O)C[C@@H]3OP(=O)(O)OC[C@H]3O[C@@H](n4cc(C)c(=O)[nH]c4=O)C[C@@H]3OP(=O)(O)OC[C@H]3O[C@@H](n4cc(C)c(=O)[nH]c4=O)C[C@@H]3O[PH](O)(O)OC[C@H]3O[C@@H](n4cc(C)c(=O)[nH]c4=O)C[C@@H]3OP(=O)(O)OC[C@H]3O[C@@H](n4cc(C)c(=O)[nH]c4=O)C[C@@H]3OP(=O)(O)OC[C@H]3O[C@@H](n4cc(C)c(=O)[nH]c4=O)C[C@@H]3O)[C@@H](COP(=O)(O)O[C@H]3C[C@H](n4ccc(N)nc4=O)O[C@@H]3COP(=O)(O)O[C@H]3C[C@H](n4ccc(N)nc4=O)O[C@@H]3COP(=O)(O)O[C@H]3C[C@H](n4ccc(N)nc4=O)O[C@@H]3COP(=O)(O)O[C@H]3C[C@H](n4ccc(N)nc4=O)O[C@@H]3COP(=O)(O)O[C@H](CO)COCc3ccc(C#Cc4ccc5ccc6cccc7ccc4c5c67)cc3)O2)c(=O)[nH]c1=O | 36 | 20.5 | 44.5 | 53 | 52 | 
Cc1cn([C@H]2C[C@H](OP(=O)(O)OC[C@H]3O[C@@H](n4cc(C)c(=O)[nH]c4=O)C[C@@H]3OP(=O)(O)OC[C@H]3O[C@@H](n4cc(C)c(=O)[nH]c4=O)C[C@@H]3O[PH](O)(O)OC[C@H]3O[C@@H](n4cc(C)c(=O)[nH]c4=O)C[C@@H]3OP(=O)(O)OC[C@H]3O[C@@H](n4cc(C)c(=O)[nH]c4=O)C[C@@H]3OP(=O)(O)OC[C@H]3O[C@@H](n4cc(C)c(=O)[nH]c4=O)C[C@@H]3O)[C@@H](COC[C@@H](COCc3ccc(C#Cc4ccc5ccc6cccc7ccc4c5c67)cc3)OP(=O)(O)O[C@H]3C[C@H](n4ccc(N)nc4=O)O[C@@H]3COP(=O)(O)O[C@H]3C[C@H](n4cc(C)c(=O)[nH]c4=O)O[C@@H]3COP(=O)(O)O[C@H]3C[C@H](n4cc(C)c(=O)[nH]c4=O)O[C@@H]3COP(=O)(O)O[C@H]3C[C@H](n4cc(C)c(=O)[nH]c4=O)O[C@@H]3COP(=O)(O)O[C@H]3C[C@H](n4ccc(N)nc4=O)O[C@@H]3COP(=O)(O)O[C@H]3C[C@H](n4ccc(N)nc4=O)O[C@@H]3COP(=O)(O)O[C@H]3C[C@H](n4ccc(N)nc4=O)O[C@@H]3COP(=O)(O)O[C@H]3C[C@H](n4ccc(N)nc4=O)O[C@@H]3CO)O2)c(=O)[nH]c1=O | 30 | 21.5 | 39.5 | 44.5 |  | 
Cc1cn([C@H]2C[C@H](OP(=O)(O)OC[C@H]3O[C@@H](n4ccc(N)nc4=O)C[C@@H]3OP(=O)(O)OC[C@H]3O[C@@H](n4cc(C)c(=O)[nH]c4=O)C[C@@H]3OP(=O)(O)O[C@@H](COCc3ccc(C#Cc4ccc5ccc6cccc7ccc4c5c67)cc3)COC[C@H]3O[C@@H](n4cc(C)c(=O)[nH]c4=O)C[C@@H]3OP(=O)(O)OC[C@H]3O[C@@H](n4cc(C)c(=O)[nH]c4=O)C[C@@H]3O[PH](O)(O)OC[C@H]3O[C@@H](n4cc(C)c(=O)[nH]c4=O)C[C@@H]3OP(=O)(O)OC[C@H]3O[C@@H](n4cc(C)c(=O)[nH]c4=O)C[C@@H]3OP(=O)(O)OC[C@H]3O[C@@H](n4cc(C)c(=O)[nH]c4=O)C[C@@H]3O)[C@@H](COC[C@H](COCc3ccc(C#Cc4ccc5ccc6cccc7ccc4c5c67)cc3)OP(=O)(O)O[C@H]3C[C@H](n4cc(C)c(=O)[nH]c4=O)O[C@@H]3COP(=O)(O)O[C@H]3C[C@H](n4cc(C)c(=O)[nH]c4=O)O[C@@H]3COP(=O)(O)O[C@H]3C[C@H](n4ccc(N)nc4=O)O[C@@H]3COP(=O)(O)O[C@H]3C[C@H](n4ccc(N)nc4=O)O[C@@H]3COP(=O)(O)O[C@H]3C[C@H](n4ccc(N)nc4=O)O[C@@H]3COP(=O)(O)O[C@H]3C[C@H](n4ccc(N)nc4=O)O[C@@H]3CO)O2)c(=O)[nH]c1=O | 38 | 43 | 56.5 | 41 | 38 | 

Next, values leading:

Tm (Nucleic Acid [1]) [°C] | Tm (Nucleic Acid [2]) [°C] | Tm (Nucleic Acid [3]) [°C] | Tm (Nucleic Acid [4]) [°C] | Tm (Nucleic Acid [5]) [°C] | Tm (Nucleic Acid [6]) [°C] | Compound
31.5 | 20 | 43.5 | 54 | 54 | 55.5 | Cc1cn([C@H]2C[C@H](OP(=O)(O)OC[C@H]3O[C@@H](n4cc(C)c(=O)[nH]c4=O)C[C@@H]3OP(=O)(O)OC[C@H]3O[C@@H](n4cc(C)c(=O)[nH]c4=O)C[C@@H]3OP(=O)(O)OC[C@H]3O[C@@H](n4ccc(N)nc4=O)C[C@@H]3OP(=O)(O)OC[C@H]3O[C@@H](n4cc(C)c(=O)[nH]c4=O)C[C@@H]3OP(=O)(O)OC[C@H]3O[C@@H](n4cc(C)c(=O)[nH]c4=O)C[C@@H]3OP(=O)(O)OC[C@H]3O[C@@H](n4cc(C)c(=O)[nH]c4=O)C[C@@H]3O[PH](O)(O)OC[C@H]3O[C@@H](n4cc(C)c(=O)[nH]c4=O)C[C@@H]3OP(=O)(O)OC[C@H]3O[C@@H](n4cc(C)c(=O)[nH]c4=O)C[C@@H]3OP(=O)(O)OC[C@H]3O[C@@H](n4cc(C)c(=O)[nH]c4=O)C[C@@H]3OP(=O)(O)O[C@H](CO)CCOc3ccc(-c4nc5c6ccccc6c6ccccc6c5[nH]4)cc3)[C@@H](COP(=O)(O)O[C@H]3C[C@H](n4ccc(N)nc4=O)O[C@@H]3COP(=O)(O)O[C@H]3C[C@H](n4ccc(N)nc4=O)O[C@@H]3COP(=O)(O)O[C@H]3C[C@H](n4ccc(N)nc4=O)O[C@@H]3COP(=O)(O)O[C@H]3C[C@H](n4ccc(N)nc4=O)O[C@@H]3CO)O2)c(=O)[nH]c1=O
 |  | 13.5 |  |  |  | Cc1cn([C@H]2C[C@H](OP(=O)(O)OC[C@H]3O[C@@H](n4cc(C)c(=O)[nH]c4=O)C[C@@H]3OP(=O)(O)OC[C@H]3O[C@@H](n4cc(C)c(=O)[nH]c4=O)C[C@@H]3O[PH](O)(O)OC[C@H]3O[C@@H](n4cc(C)c(=O)[nH]c4=O)C[C@@H]3OP(=O)(O)OC[C@H]3O[C@@H](n4cc(C)c(=O)[nH]c4=O)C[C@@H]3OP(=O)(O)OC[C@H]3O[C@@H](n4cc(C)c(=O)[nH]c4=O)C[C@@H]3O)[C@@H](COC[C@@H](CCOc3ccc(-c4ncc[nH]4)c4ccccc34)OP(=O)(O)O[C@H]3C[C@H](n4ccc(N)nc4=O)O[C@@H]3COP(=O)(O)O[C@H]3C[C@H](n4cc(C)c(=O)[nH]c4=O)O[C@@H]3COP(=O)(O)O[C@H]3C[C@H](n4cc(C)c(=O)[nH]c4=O)O[C@@H]3COP(=O)(O)O[C@H]3C[C@H](n4cc(C)c(=O)[nH]c4=O)O[C@@H]3COP(=O)(O)O[C@H]3C[C@H](n4ccc(N)nc4=O)O[C@@H]3COP(=O)(O)O[C@H]3C[C@H](n4ccc(N)nc4=O)O[C@@H]3COP(=O)(O)O[C@H]3C[C@H](n4ccc(N)nc4=O)O[C@@H]3COP(=O)(O)O[C@H]3C[C@H](n4ccc(N)nc4=O)O[C@@H]3CO)O2)c(=O)[nH]c1=O
23 | 18.5 | 35.5 | 46 | 46 | 49 | Cc1cn([C@H]2C[C@H](OP(=O)(O)OC[C@H]3O[C@@H](n4cc(C)c(=O)[nH]c4=O)C[C@@H]3OP(=O)(O)OC[C@H]3O[C@@H](n4cc(C)c(=O)[nH]c4=O)C[C@@H]3O[PH](O)(O)OC[C@H]3O[C@@H](n4cc(C)c(=O)[nH]c4=O)C[C@@H]3OP(=O)(O)OC[C@H]3O[C@@H](n4cc(C)c(=O)[nH]c4=O)C[C@@H]3OP(=O)(O)OC[C@H]3O[C@@H](n4cc(C)c(=O)[nH]c4=O)C[C@@H]3O)[C@@H](COC[C@@H](CCOc3ccc(-c4nc5c6ccccc6c6ccccc6c5[nH]4)c4ccccc34)OP(=O)(O)O[C@H]3C[C@H](n4ccc(N)nc4=O)O[C@@H]3COP(=O)(O)O[C@H]3C[C@H](n4cc(C)c(=O)[nH]c4=O)O[C@@H]3COP(=O)(O)O[C@H]3C[C@H](n4cc(C)c(=O)[nH]c4=O)O[C@@H]3COP(=O)(O)O[C@H]3C[C@H](n4cc(C)c(=O)[nH]c4=O)O[C@@H]3COP(=O)(O)O[C@H]3C[C@H](n4ccc(N)nc4=O)O[C@@H]3COP(=O)(O)O[C@H]3C[C@H](n4ccc(N)nc4=O)O[C@@H]3COP(=O)(O)O[C@H]3C[C@H](n4ccc(N)nc4=O)O[C@@H]3COP(=O)(O)O[C@H]3C[C@H](n4ccc(N)nc4=O)O[C@@H]3CO)O2)c(=O)[nH]c1=O
34 | 20.5 | 46 | 56.5 | 56.5 | 59 | Cc1cn([C@H]2C[C@H](OP(=O)(O)OC[C@H]3O[C@@H](n4cc(C)c(=O)[nH]c4=O)C[C@@H]3OP(=O)(O)OC[C@H]3O[C@@H](n4cc(C)c(=O)[nH]c4=O)C[C@@H]3OP(=O)(O)OC[C@H]3O[C@@H](n4ccc(N)nc4=O)C[C@@H]3OP(=O)(O)OC[C@H]3O[C@@H](n4cc(C)c(=O)[nH]c4=O)C[C@@H]3OP(=O)(O)OC[C@H]3O[C@@H](n4cc(C)c(=O)[nH]c4=O)C[C@@H]3OP(=O)(O)OC[C@H]3O[C@@H](n4cc(C)c(=O)[nH]c4=O)C[C@@H]3O[PH](O)(O)OC[C@H]3O[C@@H](n4cc(C)c(=O)[nH]c4=O)C[C@@H]3OP(=O)(O)OC[C@H]3O[C@@H](n4cc(C)c(=O)[nH]c4=O)C[C@@H]3OP(=O)(O)OC[C@H]3O[C@@H](n4cc(C)c(=O)[nH]c4=O)C[C@@H]3O)[C@@H](COP(=O)(O)O[C@H]3C[C@H](n4ccc(N)nc4=O)O[C@@H]3COP(=O)(O)O[C@H]3C[C@H](n4ccc(N)nc4=O)O[C@@H]3COP(=O)(O)O[C@H]3C[C@H](n4ccc(N)nc4=O)O[C@@H]3COP(=O)(O)O[C@H]3C[C@H](n4ccc(N)nc4=O)O[C@@H]3COP(=O)(O)O[C@H](CO)CCOc3ccc(-c4nc5c6ccccc6c6ccccc6c5[nH]4)cc3)O2)c(=O)[nH]c1=O
